ChEMBL document CHEMBL4689842, “EUbOPEN Chemogenomics Library wave 1” (2021)

Experiments:
HEK-293T = experiment: Multiplex assay against HEK293T; type: toxicity, cell-based; details: human;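 on Population Tubulin-Different-Phenotype (%): share of the cells with healthy nuclei that show this phenotype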
Summary of the method: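 Live cells were stained at seeding with Hoechst33342, BioTracker Green Microtubule Cytoskeleton Dye, MitoTracker Red and Annexin V Alexa Fluor 680. Following compound addition, they were imaged on a CQ1 microscope at 37°C and 5% CO2 and gated by CellPathfinder machine learning into Hoechst high-intensity objects or normal cells, with normal cells split into healthy, pyknosed or fragmented nuclei and pyknosed cells into mitotic or apoptotic. Tubulin, mitochondrial-mass and membrane-permeability phenotypes are per cents of healthy-nucleus cells.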

Fibroblast = experiment: Incucyte cell viability with human fibroblast; type: toxicity, cell-based; details: 10 µM, compound concentration 10 uM; further: filed as whole numbers so only -1 and 0 and 1 occur
[1] = 12 h, 1 µM, compound concentration 1 uM, replicate 1
[2] = 12 h, 1 µM, compound concentration 1 uM, replicate 2
[3] = 12 h, 10 µM, compound concentration 10 uM, replicate 1
[4] = 12 h, 10 µM, compound concentration 10 uM, replicate 2
[5] = 24 h, 1 µM, compound concentration 1 uM, replicate 1
[6] = 24 h, 1 µM, compound concentration 1 uM, replicate 2
[7] = 24 h, 10 µM, compound concentration 10 uM, replicate 1
[8] = 24 h, 10 µM, compound concentration 10 uM, replicate 2
[9] = 48 h, 1 µM, compound concentration 1 uM, replicate 1
[10] = 48 h, 1 µM, compound concentration 1 uM, replicate 2
[11] = 48 h, 10 µM, compound concentration 10 uM, replicate 1
[12] = 48 h, 10 µM, compound concentration 10 uM, replicate 2

C=CC(=O)Nc1cc(-n2c(=O)ccc3cnc4ccc(-c5ccc(NS(C)(=O)=O)cc5)cc4c32)ccc1C
Population Apoptotic (%) (HEK-293T; [1]): 44% | Population Fragmented Nuclei (%) (HEK-293T; [1]): 15% | Population Healthy Nuclei (%) (HEK-293T; [1]): 22% | Population Hoechst High Intensity Objects (%) (HEK-293T; [1]): 22% | Population Membrane Permeable-Phenotype (%) (HEK-293T; [1]): 0% | Population Mitochondria Different-Phenotype (%) (HEK-293T; [1]): 76% | Population Mitotic Cells (%) (HEK-293T; [1]): 55% | Population Normal (%) (HEK-293T; [1]): 77% | Population Pyknosed Nuclei (%) (HEK-293T; [1]): 62% | Population Tubulin-Different-Phenotype (%) (HEK-293T; [1]): 50% | Total Cell Count (HEK-293T; [1]): 174 | Population Apoptotic (%) (HEK-293T; [2]): 13% | Population Fragmented Nuclei (%) (HEK-293T; [2]): 13% | Population Healthy Nuclei (%) (HEK-293T; [2]): 35% | Population Hoechst High Intensity Objects (%) (HEK-293T; [2]): 5% | Population Membrane Permeable-Phenotype (%) (HEK-293T; [2]): 17% | Population Mitochondria Different-Phenotype (%) (HEK-293T; [2]): 15% | Population Mitotic Cells (%) (HEK-293T; [2]): 86% | Population Normal (%) (HEK-293T; [2]): 94% | Population Pyknosed Nuclei (%) (HEK-293T; [2]): 50% | Population Tubulin-Different-Phenotype (%) (HEK-293T; [2]): 26% | Total Cell Count (HEK-293T; [2]): 171 | Population Apoptotic (%) (HEK-293T; [3]): 50% | Population Fragmented Nuclei (%) (HEK-293T; [3]): 20% | Population Healthy Nuclei (%) (HEK-293T; [3]): 19% | Population Hoechst High Intensity Objects (%) (HEK-293T; [3]): 16% | Population Membrane Permeable-Phenotype (%) (HEK-293T; [3]): 0% | Population Mitochondria Different-Phenotype (%) (HEK-293T; [3]): 86% | Population Mitotic Cells (%) (HEK-293T; [3]): 50% | Population Normal (%) (HEK-293T; [3]): 83% | Population Pyknosed Nuclei (%) (HEK-293T; [3]): 60% | Population Tubulin-Different-Phenotype (%) (HEK-293T; [3]): 63% | Total Cell Count (HEK-293T; [3]): 184 | Population Apoptotic (%) (HEK-293T; [4]): 13% | Population Fragmented Nuclei (%) (HEK-293T; [4]): 0% | Population Healthy Nuclei (%) (HEK-293T; [4]): 40% | Population Hoechst High Intensity Objects (%) (HEK-293T; [4]): 8% | Population Membrane Permeable-Phenotype (%) (HEK-293T; [4]): 9% | Population Mitochondria Different-Phenotype (%) (HEK-293T; [4]): 34% | Population Mitotic Cells (%) (HEK-293T; [4]): 86% | Population Normal (%) (HEK-293T; [4]): 91% | Population Pyknosed Nuclei (%) (HEK-293T; [4]): 58% | Population Tubulin-Different-Phenotype (%) (HEK-293T; [4]): 42% | Total Cell Count (HEK-293T; [4]): 204 | Population Apoptotic (%) (HEK-293T; [5]): 42% | Population Fragmented Nuclei (%) (HEK-293T; [5]): 15% | Population Healthy Nuclei (%) (HEK-293T; [5]): 28% | Population Hoechst High Intensity Objects (%) (HEK-293T; [5]): 19% | Population Membrane Permeable-Phenotype (%) (HEK-293T; [5]): 15% | Population Mitochondria Different-Phenotype (%) (HEK-293T; [5]): 62% | Population Mitotic Cells (%) (HEK-293T; [5]): 57% | Population Normal (%) (HEK-293T; [5]): 80% | Population Pyknosed Nuclei (%) (HEK-293T; [5]): 55% | Population Tubulin-Different-Phenotype (%) (HEK-293T; [5]): 57% | Total Cell Count (HEK-293T; [5]): 173 | Population Apoptotic (%) (HEK-293T; [6]): 11% | Population Fragmented Nuclei (%) (HEK-293T; [6]): 9% | Population Healthy Nuclei (%) (HEK-293T; [6]): 58% | Population Hoechst High Intensity Objects (%) (HEK-293T; [6]): 3% | Population Membrane Permeable-Phenotype (%) (HEK-293T; [6]): 11% | Population Mitochondria Different-Phenotype (%) (HEK-293T; [6]): 16% | Population Mitotic Cells (%) (HEK-293T; [6]): 88% | Population Normal (%) (HEK-293T; [6]): 96% | Population Pyknosed Nuclei (%) (HEK-293T; [6]): 31% | Population Tubulin-Different-Phenotype (%) (HEK-293T; [6]): 32% | Total Cell Count (HEK-293T; [6]): 199 | Population Apoptotic (%) (HEK-293T; [7]): 48% | Population Fragmented Nuclei (%) (HEK-293T; [7]): 19% | Population Healthy Nuclei (%) (HEK-293T; [7]): 22% | Population Hoechst High Intensity Objects (%) (HEK-293T; [7]): 13% | Population Membrane Permeable-Phenotype (%) (HEK-293T; [7]): 0% | Population Mitochondria Different-Phenotype (%) (HEK-293T; [7]): 78% | Population Mitotic Cells (%) (HEK-293T; [7]): 51% | Population Normal (%) (HEK-293T; [7]): 86% | Population Pyknosed Nuclei (%) (HEK-293T; [7]): 58% | Population Tubulin-Different-Phenotype (%) (HEK-293T; [7]): 59% | Total Cell Count (HEK-293T; [7]): 194 | Population Apoptotic (%) (HEK-293T; [8]): 25% | Population Fragmented Nuclei (%) (HEK-293T; [8]): 4% | Population Healthy Nuclei (%) (HEK-293T; [8]): 56% | Population Hoechst High Intensity Objects (%) (HEK-293T; [8]): 2% | Population Membrane Permeable-Phenotype (%) (HEK-293T; [8]): 7% | Population Mitochondria Different-Phenotype (%) (HEK-293T; [8]): 30% | Population Mitotic Cells (%) (HEK-293T; [8]): 74% | Population Normal (%) (HEK-293T; [8]): 97% | Population Pyknosed Nuclei (%) (HEK-293T; [8]): 39% | Population Tubulin-Different-Phenotype (%) (HEK-293T; [8]): 57% | Total Cell Count (HEK-293T; [8]): 228 | Population Apoptotic (%) (HEK-293T; [9]): 45% | Population Fragmented Nuclei (%) (HEK-293T; [9]): 21% | Population Healthy Nuclei (%) (HEK-293T; [9]): 17% | Population Hoechst High Intensity Objects (%) (HEK-293T; [9]): 23% | Population Membrane Permeable-Phenotype (%) (HEK-293T; [9]): 3% | Population Mitochondria Different-Phenotype (%) (HEK-293T; [9]): 40% | Population Mitotic Cells (%) (HEK-293T; [9]): 54% | Population Normal (%) (HEK-293T; [9]): 76% | Population Pyknosed Nuclei (%) (HEK-293T; [9]): 60% | Population Tubulin-Different-Phenotype (%) (HEK-293T; [9]): 33% | Total Cell Count (HEK-293T; [9]): 204 | Population Apoptotic (%) (HEK-293T; [10]): 9% | Population Fragmented Nuclei (%) (HEK-293T; [10]): 7% | Population Healthy Nuclei (%) (HEK-293T; [10]): 81% | Population Hoechst High Intensity Objects (%) (HEK-293T; [10]): 6% | Population Membrane Permeable-Phenotype (%) (HEK-293T; [10]): 10% | Population Mitochondria Different-Phenotype (%) (HEK-293T; [10]): 4% | Population Mitotic Cells (%) (HEK-293T; [10]): 90% | Population Normal (%) (HEK-293T; [10]): 93% | Population Pyknosed Nuclei (%) (HEK-293T; [10]): 10% | Population Tubulin-Different-Phenotype (%) (HEK-293T; [10]): 22% | Total Cell Count (HEK-293T; [10]): 321 | Population Apoptotic (%) (HEK-293T; [11]): 52% | Population Fragmented Nuclei (%) (HEK-293T; [11]): 24% | Population Healthy Nuclei (%) (HEK-293T; [11]): 18% | Population Hoechst High Intensity Objects (%) (HEK-293T; [11]): 18% | Population Membrane Permeable-Phenotype (%) (HEK-293T; [11]): 16% | Population Mitochondria Different-Phenotype (%) (HEK-293T; [11]): 29% | Population Mitotic Cells (%) (HEK-293T; [11]): 47% | Population Normal (%) (HEK-293T; [11]): 81% | Population Pyknosed Nuclei (%) (HEK-293T; [11]): 56% | Population Tubulin-Different-Phenotype (%) (HEK-293T; [11]): 45% | Total Cell Count (HEK-293T; [11]): 204 | Population Apoptotic (%) (HEK-293T; [12]): 17% | Population Fragmented Nuclei (%) (HEK-293T; [12]): 5% | Population Healthy Nuclei (%) (HEK-293T; [12]): 79% | Population Hoechst High Intensity Objects (%) (HEK-293T; [12]): 3% | Population Membrane Permeable-Phenotype (%) (HEK-293T; [12]): 8% | Population Mitochondria Different-Phenotype (%) (HEK-293T; [12]): 6% | Population Mitotic Cells (%) (HEK-293T; [12]): 82% | Population Normal (%) (HEK-293T; [12]): 96% | Population Pyknosed Nuclei (%) (HEK-293T; [12]): 15% | Population Tubulin-Different-Phenotype (%) (HEK-293T; [12]): 27% | Total Cell Count (HEK-293T; [12]): 457 | Growth Rate (Fibroblast; 0 h, replicate number 1, timepoint 0 hours): 0 | Growth Rate (Fibroblast; 6 h, replicate number 1, timepoint 6 hours): 1 | Growth Rate (Fibroblast; 6 h, replicate number 2, timepoint 6 hours): 0 | Growth Rate (Fibroblast; 12 h, replicate number 1, timepoint 12 hours): 1 | Growth Rate (Fibroblast; 12 h, replicate number 2, timepoint 12 hours): 0 | Growth Rate (Fibroblast; 18 h, replicate number 1, timepoint 18 hours): 1 | Growth Rate (Fibroblast; 18 h, replicate number 2, timepoint 18 hours): 0 | Growth Rate (Fibroblast; 24 h, replicate number 1, timepoint 24 hours): 1 | Growth Rate (Fibroblast; 24 h, replicate number 2, timepoint 24 hours): 0
